From article PMC10249145 (Cardiovascular & hematological agents in medicinal chemistry, 2023) come the findings set out here.

The target in assay [1] is T1, human FXIIa (Homo sapiens, UniProt P00748).
T1 sequence (P00748 20-615): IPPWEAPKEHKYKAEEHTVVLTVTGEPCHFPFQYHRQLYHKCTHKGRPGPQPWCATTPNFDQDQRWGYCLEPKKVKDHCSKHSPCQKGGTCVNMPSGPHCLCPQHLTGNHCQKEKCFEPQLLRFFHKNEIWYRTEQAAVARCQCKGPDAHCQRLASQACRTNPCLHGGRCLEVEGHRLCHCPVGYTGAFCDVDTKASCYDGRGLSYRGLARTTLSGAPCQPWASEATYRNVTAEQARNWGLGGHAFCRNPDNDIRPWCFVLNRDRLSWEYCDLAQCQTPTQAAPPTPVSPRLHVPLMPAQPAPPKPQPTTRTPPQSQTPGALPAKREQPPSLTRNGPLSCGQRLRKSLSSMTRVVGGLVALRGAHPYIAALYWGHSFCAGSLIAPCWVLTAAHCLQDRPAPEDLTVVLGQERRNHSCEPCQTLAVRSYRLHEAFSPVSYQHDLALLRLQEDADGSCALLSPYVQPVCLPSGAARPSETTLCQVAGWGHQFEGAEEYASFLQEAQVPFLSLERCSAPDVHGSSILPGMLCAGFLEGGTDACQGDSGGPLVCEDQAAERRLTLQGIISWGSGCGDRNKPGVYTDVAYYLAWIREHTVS
Put plainly: Affinity to human FXIIa by intrinsic tryptophan fluorescence spectroscopy. The class given is binding. Put shortly:
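Test compound (100 μM) was titrated into human FXIIa (350 nM) in 50 mM Tris-HCl pH 7.4 with 150 mM NaCl and 0.1% PEG8000 at 37 °C. Intrinsic tryptophan fluorescence was read at λem 348 nm (λex 280 nm). The fluorescence change was fitted to a quadratic equilibrium binding equation to give Kd.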

In assay [2] the test system is human plasma. Briefly: Activated partial thromboplastin time. It is filed as biochemical. Particulars: normal human plasma, ellagic acid APTT reagent. Put shortly: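 Citrated pooled normal human plasma was mixed with test compound (solutions of 0–983 μM as added) and prewarmed ellagic acid APTT reagent (0.2%). After 4 min at 37 °C, clotting was started with prewarmed 25 mM CaCl2 and the clotting time was read on a fibrometer. The concentration giving a 1.5-fold increase in APTT was derived. Values are means of three experiments.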

Assay [3] concerns the target thrombin (Homo sapiens, UniProt P00734). Briefly: Inhibition of thrombin, chromogenic substrate hydrolysis assay. It is filed as biochemical. The essentials:
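Thrombin at about 6 nM with Spectrozyme TH at 50 μM (in-well), in pH 7.4 Tris-HCl buffer with NaCl, CaCl2, PEG8000 and Tween80. Substrate level was set from its KM. Residual activity was measured across several test compound concentrations, and a logistic fit of concentration-dependent inhibition gave IC50, efficacy and Hill slope.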

For assay [4], the system named is human plasma. Briefly: Prothrombin time. It is filed as biochemical. The note with it: normal human plasma; highest concentration tested about 980 μM. The essentials: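 Thromboplastin-D was reconstituted in distilled water and warmed to 37 °C. Citrated pooled normal human plasma was incubated with test compound (solutions of 0–983 μM as added) for 30 s at 37 °C. Clotting was started by adding the prewarmed thromboplastin-D and the clotting time was read on a fibrometer. The concentration giving a 1.5-fold increase in PT was derived. Values are means of three experiments.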

The test system of assay [5] is FXIa. Briefly: Inhibition of FXIa, chromogenic substrate hydrolysis assay. The class given is biochemical, human. Particulars: ratio of IC50 values. Put shortly:
(§1)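 Human FXIa activity was measured with chromogenic substrate S-2366 in pH 7.4 Tris-HCl with NaCl, 2.5 mM CaCl2, 0.1% PEG8000 and 0.02% Tween80. Residual activity was measured at several test compound concentrations, and a logistic fit gave IC50, efficacy and Hill slope.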

For assay [6], the target named is FXIa (Homo sapiens, UniProt P03951). Described as above. It is filed as biochemical. Put shortly: as §1
Assay [7] concerns the target T2, bovine trypsin (Bos taurus, UniProt P00760).
T2 sequence (P00760 24-246): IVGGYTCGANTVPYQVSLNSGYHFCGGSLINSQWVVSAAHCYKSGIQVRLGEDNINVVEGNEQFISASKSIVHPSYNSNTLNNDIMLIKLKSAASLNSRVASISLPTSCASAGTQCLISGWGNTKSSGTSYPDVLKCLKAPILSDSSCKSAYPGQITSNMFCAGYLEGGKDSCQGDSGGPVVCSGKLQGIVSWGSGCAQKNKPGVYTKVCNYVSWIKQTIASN
Briefly: Inhibition of trypsin, chromogenic substrate hydrolysis assay. The class given is biochemical. The essentials:
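Bovine trypsin at 500 ng/mL with S-2222 at 650 μM in-well (substrate level from KM), in pH 7.4 Tris-HCl containing NaCl, CaCl2, PEG8000 and Tween80. Residual activity was measured at several test compound concentrations, with logistic fitting for IC50 where inhibition was concentration-dependent.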

Assay [8] relates to FXa. Put plainly: Inhibition of FXa, chromogenic substrate hydrolysis assay. The class given is biochemical, human. The note with it: ratio of IC50 values. Put shortly: (§2)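 In-well FXa was about 1.09 nM with Spectrozyme FXa at 125 μM (from KM), in pH 7.4 Tris-HCl containing NaCl, 2.5 mM CaCl2, 0.1% PEG8000 and 0.02% Tween80. Several test compound concentrations were used; residual activity was fitted with a logistic equation for IC50 where inhibition was concentration-dependent.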

Assay [9] concerns the target FXa (Homo sapiens, UniProt P00742, DEL180-234). Described as above. The class given is biochemical. Put shortly: as §2

Chain of FXIa (Homo sapiens, UniProt P03951) (P03951 19-625): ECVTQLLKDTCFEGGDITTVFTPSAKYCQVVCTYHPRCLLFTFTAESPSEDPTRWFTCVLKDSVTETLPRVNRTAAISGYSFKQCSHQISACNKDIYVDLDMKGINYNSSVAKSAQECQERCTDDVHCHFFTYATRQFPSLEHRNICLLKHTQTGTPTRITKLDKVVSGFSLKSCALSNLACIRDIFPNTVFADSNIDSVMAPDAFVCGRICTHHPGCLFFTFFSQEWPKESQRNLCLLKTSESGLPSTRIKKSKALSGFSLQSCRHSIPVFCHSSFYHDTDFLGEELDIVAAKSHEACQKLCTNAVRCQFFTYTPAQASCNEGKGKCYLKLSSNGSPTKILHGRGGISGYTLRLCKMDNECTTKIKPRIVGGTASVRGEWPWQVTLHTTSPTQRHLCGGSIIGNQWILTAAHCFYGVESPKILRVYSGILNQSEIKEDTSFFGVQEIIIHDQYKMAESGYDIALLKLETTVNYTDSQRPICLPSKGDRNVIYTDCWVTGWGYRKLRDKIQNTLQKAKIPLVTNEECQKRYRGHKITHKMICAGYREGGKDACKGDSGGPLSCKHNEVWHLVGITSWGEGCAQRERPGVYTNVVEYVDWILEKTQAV

Turning to `COC(=O)c1nc(N)n(C(=O)c2ccc(C(C)(C)C)cc2)n1` [Inhibitor 1, Methyl 5-amino-1-(4-(tert-butyl)benzoyl)-1H-1,2,4-triazole-3-carboxylate], the Kd (commonly the free concentration of one partner at which half of the binding sites on the other are occupied at equilibrium, for simple one-to-one binding) in assay [1] stood at 0.98 ± 0.13 µM. Further, the “APTT (EC×1.5), concentration required to increase APTT by 1.5-fold” value was approximately 340 µM in assay [2] and ~ 340 μM in [2] (listed as 1). In addition, the half-maximal inhibitory concentration (IC50) (usually the concentration at which inhibition is half-maximal) in assay [3] was 235 ± 52.5 µM; in [6] it was 16.8 ± 6.7 µM; in assay [7], more than 1000 µM; in [9], more than 577 µM. Further, the “DeltaY (efficacy of inhibition)” value in assay [3] (Thrombin) is given as 106 ± 7%; in assay [6] (FXIa), 32 ± 11%. Further, the entries for the “HS (Hill slope)” value in [3] (Thrombin) and in [6] (FXIa) were 0.4 ± 0.1 and 1.9 ± 2.8, respectively. Moreover, the “PT (EC×1.5), concentration required to increase PT by 1.5-fold” value in assay [4] is “not significantly affected”. Moreover, the “selectivity index to human FXIIa over FXIa” value in [5] is on record as 153 fold. In addition, the “selectivity to FXIIa over trypsin” value in [7] (ratio of IC50 values) is listed as “at least 4545 fold”. Moreover, the “selectivity to FXIIa over FXa” value in assay [8] is “at least 4545 fold”.
